Experimental data as given in ChEMBL document CHEMBL2062435, “Synthesis and in vitro antibacterial activity of gemifloxacin derivatives containing a substituted benzyloxime moiety” (2012).
Converted amounts (≈) assume the structure as drawn.

Test system: Klebsiella pneumoniae
Assay: Antimicrobial activity against Klebsiella pneumoniae 10-2 after 18-24 hrs by two-fold serial dilution method
Format: functional
How it was run: (§1)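 Agar-medium twofold serial dilution against Gram-positive and Gram-negative strains; MIC taken as the lowest compound concentration giving complete inhibition of bacterial growth after incubation at 35 °C for 18-24 h.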

| Compound | MIC |
| --- | --- |
| CO/N=C1\CN(c2nc3c(cc2F)c(=O)c(C(=O)O)cn3C2CC2)CC1CN (stereo not given) [GEMIFLOXACIN] | 0.5 µg/mL (≈ 1.28 µM) |

Test system: Enterococcus faecalis
Assay: Antimicrobial activity against Enterococcus faecalis 10-6 after 18-24 hrs by two-fold serial dilution method
Format: functional
How it was run: as §1

| Compound | MIC |
| --- | --- |
| CO/N=C1\CN(c2nc3c(cc2F)c(=O)c(C(=O)O)cn3C2CC2)CC1CN (stereo not given) [GEMIFLOXACIN] | 8 µg/mL (≈ 20.5 µM) |

Test system: Klebsiella pneumoniae
Assay: Antimicrobial activity against Klebsiella pneumoniae 10-3 after 18-24 hrs by two-fold serial dilution method
Format: functional
How it was run: as §1

| Compound | MIC |
| --- | --- |
| CO/N=C1\CN(c2nc3c(cc2F)c(=O)c(C(=O)O)cn3C2CC2)CC1CN (stereo not given) [GEMIFLOXACIN] | 8 µg/mL (≈ 20.5 µM) |

Test system: Pseudomonas aeruginosa
Assay: Antimicrobial activity against extended spectrum beta-lactamases-producing Pseudomonas aeruginosa 10-15 after 18-24 hrs by two-fold serial dilution method
Format: functional
How it was run: as §1

| Compound | MIC |
| --- | --- |
| CO/N=C1\CN(c2nc3c(cc2F)c(=O)c(C(=O)O)cn3C2CC2)CC1CN (stereo not given) [GEMIFLOXACIN] | 1 µg/mL (≈ 2.57 µM) |

Test system: Staphylococcus aureus
Assay: Antimicrobial activity against extended spectrum beta-lactamases-producing methicillin-resistant Staphylococcus aureus 10-15 after 18-24 hrs by two-fold serial dilution method
Format: functional
How it was run: (§2)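 Agar twofold serial dilution MIC against clinical isolates. MIC was taken as the lowest concentration giving complete inhibition of bacterial growth after incubation at 35 °C for 18-24 h.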

| Compound | MIC |
| --- | --- |
| CO/N=C1\CN(c2nc3c(cc2F)c(=O)c(C(=O)O)cn3C2CC2)CC1CN (stereo not given) [GEMIFLOXACIN] | 1 µg/mL (≈ 2.57 µM) |

Test system: Staphylococcus epidermidis
Assay: Antimicrobial activity against extended spectrum beta-lactamases-producing methicillin-resistant Staphylococcus epidermidis 10-13 after 18-24 hrs by two-fold serial dilution method
Format: functional
How it was run: as §2

| Compound | MIC |
| --- | --- |
| CO/N=C1\CN(c2nc3c(cc2F)c(=O)c(C(=O)O)cn3C2CC2)CC1CN (stereo not given) [GEMIFLOXACIN] | 0.5 µg/mL (≈ 1.28 µM) |

Test system: Enterococcus faecalis
Assay: Antimicrobial activity against Enterococcus faecalis 10-7 after 18-24 hrs by two-fold serial dilution method
Format: functional
How it was run: as §1

| Compound | MIC |
| --- | --- |
| CO/N=C1\CN(c2nc3c(cc2F)c(=O)c(C(=O)O)cn3C2CC2)CC1CN (stereo not given) [GEMIFLOXACIN] | 2 µg/mL (≈ 5.14 µM) |

Test system: Pseudomonas aeruginosa
Assay: Antimicrobial activity against extended spectrum beta-lactamases-producing Pseudomonas aeruginosa 10-5 after 18-24 hrs by two-fold serial dilution method
Format: functional
How it was run: as §1

| Compound | MIC |
| --- | --- |
| CO/N=C1\CN(c2nc3c(cc2F)c(=O)c(C(=O)O)cn3C2CC2)CC1CN (stereo not given) [GEMIFLOXACIN] | 0.5 µg/mL (≈ 1.28 µM) |

Test system: Staphylococcus epidermidis
Assay: Antimicrobial activity against extended spectrum beta-lactamases-producing methicillin-sensitive Staphylococcus epidermidis 10-13 after 18-24 hrs by two-fold serial dilution method
Format: functional
How it was run: as §1

| Compound | MIC |
| --- | --- |
| CO/N=C1\CN(c2nc3c(cc2F)c(=O)c(C(=O)O)cn3C2CC2)CC1CN (stereo not given) [GEMIFLOXACIN] | 1 µg/mL (≈ 2.57 µM) |

Test system: Staphylococcus aureus
Assay: Antimicrobial activity against extended spectrum beta-lactamases-producing methicillin-sensitive Staphylococcus aureus 10-13 after 18-24 hrs by two-fold serial dilution method
Format: functional
How it was run: as §1

| Compound | MIC |
| --- | --- |
| CO/N=C1\CN(c2nc3c(cc2F)c(=O)c(C(=O)O)cn3C2CC2)CC1CN (stereo not given) [GEMIFLOXACIN] | 0.25 µg/mL (≈ 0.642 µM) |

Test system: Staphylococcus epidermidis
Assay: Antimicrobial activity against extended spectrum beta-lactamases-producing methicillin-sensitive Staphylococcus epidermidis 10-15 after 18-24 hrs by two-fold serial dilution method
Format: functional
How it was run: as §1

| Compound | MIC |
| --- | --- |
| CO/N=C1\CN(c2nc3c(cc2F)c(=O)c(C(=O)O)cn3C2CC2)CC1CN (stereo not given) [GEMIFLOXACIN] | 16 µg/mL (≈ 41.1 µM) |

Test system: Klebsiella pneumoniae
Assay: Antimicrobial activity against extended spectrum beta-lactamases-producing Klebsiella pneumoniae 10-2 after 18-24 hrs by two-fold serial dilution method
Format: functional
How it was run: as §1

| Compound | MIC |
| --- | --- |
| CO/N=C1\CN(c2nc3c(cc2F)c(=O)c(C(=O)O)cn3C2CC2)CC1CN (stereo not given) [GEMIFLOXACIN] | 16 µg/mL (≈ 41.1 µM) |

Test system: Klebsiella pneumoniae
Assay: Antimicrobial activity against Klebsiella pneumoniae 10-4 after 18-24 hrs by two-fold serial dilution method
Format: functional
How it was run: as §1

| Compound | MIC |
| --- | --- |
| CO/N=C1\CN(c2nc3c(cc2F)c(=O)c(C(=O)O)cn3C2CC2)CC1CN (stereo not given) [GEMIFLOXACIN] | 32 µg/mL (≈ 82.2 µM) |

Test system: Pseudomonas aeruginosa
Assay: Antimicrobial activity against Pseudomonas aeruginosa 10-12 after 18-24 hrs by two-fold serial dilution method
Format: functional
How it was run: as §1

| Compound | MIC |
| --- | --- |
| CO/N=C1\CN(c2nc3c(cc2F)c(=O)c(C(=O)O)cn3C2CC2)CC1CN (stereo not given) [GEMIFLOXACIN] | 0.03 µg/mL (≈ 0.077 µM) |

Test system: Escherichia coli
Assay: Antimicrobial activity against Escherichia coli 10-3 after 18-24 hrs by two-fold serial dilution method
Format: functional
How it was run: as §1

| Compound | MIC |
| --- | --- |
| CO/N=C1\CN(c2nc3c(cc2F)c(=O)c(C(=O)O)cn3C2CC2)CC1CN (stereo not given) [GEMIFLOXACIN] | 0.5 µg/mL (≈ 1.28 µM) |

Test system: Klebsiella pneumoniae
Assay: Antimicrobial activity against extended spectrum beta-lactamases-producing Klebsiella pneumoniae 10-1 after 18-24 hrs by two-fold serial dilution method
Format: functional
How it was run: as §1

| Compound | MIC |
| --- | --- |
| CO/N=C1\CN(c2nc3c(cc2F)c(=O)c(C(=O)O)cn3C2CC2)CC1CN (stereo not given) [GEMIFLOXACIN] | 16 µg/mL (≈ 41.1 µM) |

Test system: Streptococcus pneumoniae
Assay: Antimicrobial activity against extended spectrum beta-lactamases-producing Streptococcus pneumoniae 10-4 after 18-24 hrs by two-fold serial dilution method
Format: functional
How it was run: as §1

| Compound | MIC |
| --- | --- |
| CO/N=C1\CN(c2nc3c(cc2F)c(=O)c(C(=O)O)cn3C2CC2)CC1CN (stereo not given) [GEMIFLOXACIN] | 2 µg/mL (≈ 5.14 µM) |

Test system: Escherichia coli
Assay: Antimicrobial activity against Escherichia coli 10-1 after 18-24 hrs by two-fold serial dilution method
Format: functional
How it was run: as §1

| Compound | MIC |
| --- | --- |
| CO/N=C1\CN(c2nc3c(cc2F)c(=O)c(C(=O)O)cn3C2CC2)CC1CN (stereo not given) [GEMIFLOXACIN] | 8 µg/mL (≈ 20.5 µM) |

Test system: Staphylococcus aureus
Assay: Antimicrobial activity against Staphylococcus aureus ATCC […] after 18-24 hrs by two-fold serial dilution method
Format: functional
How it was run: as §1

| Compound | MIC |
| --- | --- |
| CO/N=C1\CN(c2nc3c(cc2F)c(=O)c(C(=O)O)cn3C2CC2)CC1CN (stereo not given) [GEMIFLOXACIN] | 0.06 µg/mL (≈ 0.154 µM) |

Test system: Enterococcus faecium
Assay: Antimicrobial activity against Enterococcus faecium 10-9 after 18-24 hrs by two-fold serial dilution method
Format: functional
How it was run: as §1

| Compound | MIC |
| --- | --- |
| CO/N=C1\CN(c2nc3c(cc2F)c(=O)c(C(=O)O)cn3C2CC2)CC1CN (stereo not given) [GEMIFLOXACIN] | 8 µg/mL (≈ 20.5 µM) |
